Laboratory results taken from ChEMBL document CHEMBL2169833, “Solubility-driven optimization of phosphodiesterase-4 inhibitors leading to a clinical candidate” (J Med Chem, 2012).
Values after ≈ are worked out from the molar mass of the structure shown.

Assays:
Mustela putorius furo = assay: Toxicity in ferret assessed as emesis at 0.075 to 4.8 mg/kg, po after 4 hrs; type: organism-based; set-up: dose 0.075-4.8 mg/kg, route oral; settings: in vivo
Mus musculus = assay: Antiinflammatory activity in po dosed BALB/c mouse assessed as inhibition of LPS-induced neutrophil influx into BALF administered 1 hr prior to LPS-challenge measured after 3 hrs; type: functional
Summary of the method: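 Mice were given vehicle (PEG200:saline 1:1) or compound orally at 1−30 mg/kg, 1 h before LPS challenge. The control group got vehicle with PBS challenge. Animals were killed 3 h after challenge. Pooled from two experiments, 6−15 mice per group. Mann−Whitney test versus vehicle/LPS animals.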

Rattus norvegicus [1] = assay: Antiinflammatory activity in po dosed ovalbumin-sensitized Brown Norway rat assessed as inhibition of ovalbumin-induced eosinophil influx into BALF administered 2 hrs prior to ovalbumin-challenge measured after 24 hrs; type: functional
Summary of the method: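 Brown Norway rats were actively sensitized and dosed orally at 0.3, 1 or 3 mg/kg, or with vehicle PEG200:saline 1:1, 2 h before inhaled ovalbumin challenge. Saline-challenged rats served as controls. Eosinophils were counted in BAL fluid 24 h after challenge. Mean ± SEM, 5−10 animals per group. ED50 was estimated.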

[2] = Oral bioavailability in rat; type: ADME, organism-based; settings: in vivo
Summary of the method: (§1)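 Rat PK after iv and po dosing, some compounds given as the potassium or sodium salt. Vehicle was PBS or 25/75 PEG200/PBS. Dose matched formulation strength: iv 1.05, 2.1 or 4.2 μmol/kg; po 2.1 or 4.2 μmol/kg. For some compounds iv and po used the same dose (2.1 or 4.2 μmol/kg).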

[3] = AUC total in po dosed rat; type: ADME, organism-based; settings: plasma; summary of the method: as §1
Rattus norvegicus [4] = assay: Half life in po dosed rat; type: ADME, organism-based; settings: in vivo; summary of the method: as §1
[5] = Tmax in po dosed rat; type: ADME, organism-based; settings: in vivo; summary of the method: as §1
[6] = Cmax in po dosed rat; type: ADME, organism-based; set-up: route oral; settings: in vivo; summary of the method: as §1
[7] = Clearance in iv dosed rat; type: ADME, organism-based; settings: in vivo; summary of the method: as §1
[8] = Thermodynamic solubility of the compound at pH 1; type: physicochemical; settings: buffer
[9] = Volume of distribution at steady state in iv dosed rat; type: ADME, organism-based; settings: in vivo, read-out: Vdss; summary of the method: as §1
[10] = Thermodynamic aqueous solubility of the compound at pH 6.8; type: physicochemical; settings: buffer; for solubility thermodynamic: read-out: Therm_solubility
Phosphodiesterase 4 = Phosphodiesterase 4 (Homo sapiens, UniProt P27815+Q08499+Q07343+Q08493); assay: Inhibition of PDE4 in human PBMC assessed as inhibition of LPS-induced TNFalpha production incubated for 10 mins prior to LPS-challenge measured after 20 hrs by sandwich ELISA
Summary of the method: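 Human PBMC were isolated from normal donors by Ficoll−Hypaque and grown at 1 × 10⁶ cells/mL in RPMI1640 with 10% FCS. Compound was preincubated 10 min, then LPS added (10 ng/mL, stock added). Cells were incubated 20 h at 37 °C in 5% CO₂. Supernatant TNF-α was measured by sandwich ELISA at OD405 (sensitivity ~10 pg/mL). IC50 came from inhibition curves.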

[11] = target: 3',5'-cyclic-AMP phosphodiesterase 4D (Homo sapiens, UniProt Q08499); assay: Inhibition of human PDE4D-mediated [3H]CAMP hydrolysis after 30 to 60 mins by scintillation proximity assay
Summary of the method: (§2)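 Enzyme was diluted in 10 mM Tris-HCl pH 7.5 with 1 mM EDTA to give 10–30% substrate hydrolysis. Substrate was [3H]-cAMP (0.1 μCi) with 1 μM cAMP. Inhibitors were tested at 10 concentrations with 1% DMSO, 30−60 min at room temperature, stopped with PDE SPA beads and counted. IC50 came from curves. Mean of ≥2 experiments in duplicate, SEM where n ≥ 3.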

[12] = target: 3',5'-cyclic-AMP phosphodiesterase 4B (Homo sapiens, UniProt Q07343); assay: Inhibition of human PDE4B-mediated [3H]CAMP hydrolysis after 30 to 60 mins by scintillation proximity assay; summary of the method: as §2
[13] = target: 3',5'-cyclic-AMP phosphodiesterase 4A (Homo sapiens, UniProt P27815); assay: Inhibition of human PDE4A-mediated [3H]CAMP hydrolysis after 30 to 60 mins by scintillation proximity assay; summary of the method: as §2
[14] = Oral bioavailability in rat at 4.2 umol/kg; type: ADME, organism-based; settings: in vivo, 4.2 umol/kg; summary of the method: as §1
[15] = Half life in rat at 4.2 umol/kg, po; type: ADME, organism-based; settings: in vivo; summary of the method: as §1
[16] = AUC total in rat at 4.2 umol/kg, po; type: ADME, organism-based, Plasma; settings: plasma, 4.2 umol/kg; summary of the method: as §1
[17] = Tmax in rat at 4.2 umol/kg, po; type: ADME, organism-based; settings: in vivo; summary of the method: as §1
[18] = Cmax in rat at 4.2 umol/kg, po; type: ADME, organism-based; set-up: dose 4.2 umol/kg, route oral; settings: in vivo; summary of the method: as §1
[19] = Clearance in rat at 4.2 umol/kg, iv; type: ADME, organism-based; settings: in vivo; summary of the method: as §1
[20] = Volume of distribution at steady state in rat at 4.2 umol/kg, iv; type: ADME, organism-based; settings: in vivo, read-out: Vdss; summary of the method: as §1
[21] = Half life in ferret at 3.42 umol/kg, ig; type: ADME, organism-based, Mustela putorius furo; settings: in vivo, po
Summary of the method: (§3)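 Ferret PK after intragastric dosing as a solution in PEG200/saline (50/50, v/v) at 3.42 μmol/kg, with one compound at 2.98 μmol/kg. Plasma levels were measured. Detection limits were 0.5 μM for roflumilast and <0.02 μM for its N-oxide metabolite.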

[22] = AUC total in ferret at 3.42 umol/kg, ig; type: ADME, organism-based, Mustela putorius furo; settings: plasma, po; summary of the method: as §3
[23] = Tmax in ferret at 3.42 umol/kg, ig; type: ADME, organism-based, Mustela putorius furo; settings: in vivo, po; summary of the method: as §3
[24] = Cmax in ferret at 3.42 umol/kg, ig; type: ADME, organism-based, Mustela putorius furo; set-up: dose 3.42 umol/kg, route intragastric; settings: in vivo, po; summary of the method: as §3

3',5'-cyclic-AMP phosphodiesterase 4B, sequence (Q07343 whole entry): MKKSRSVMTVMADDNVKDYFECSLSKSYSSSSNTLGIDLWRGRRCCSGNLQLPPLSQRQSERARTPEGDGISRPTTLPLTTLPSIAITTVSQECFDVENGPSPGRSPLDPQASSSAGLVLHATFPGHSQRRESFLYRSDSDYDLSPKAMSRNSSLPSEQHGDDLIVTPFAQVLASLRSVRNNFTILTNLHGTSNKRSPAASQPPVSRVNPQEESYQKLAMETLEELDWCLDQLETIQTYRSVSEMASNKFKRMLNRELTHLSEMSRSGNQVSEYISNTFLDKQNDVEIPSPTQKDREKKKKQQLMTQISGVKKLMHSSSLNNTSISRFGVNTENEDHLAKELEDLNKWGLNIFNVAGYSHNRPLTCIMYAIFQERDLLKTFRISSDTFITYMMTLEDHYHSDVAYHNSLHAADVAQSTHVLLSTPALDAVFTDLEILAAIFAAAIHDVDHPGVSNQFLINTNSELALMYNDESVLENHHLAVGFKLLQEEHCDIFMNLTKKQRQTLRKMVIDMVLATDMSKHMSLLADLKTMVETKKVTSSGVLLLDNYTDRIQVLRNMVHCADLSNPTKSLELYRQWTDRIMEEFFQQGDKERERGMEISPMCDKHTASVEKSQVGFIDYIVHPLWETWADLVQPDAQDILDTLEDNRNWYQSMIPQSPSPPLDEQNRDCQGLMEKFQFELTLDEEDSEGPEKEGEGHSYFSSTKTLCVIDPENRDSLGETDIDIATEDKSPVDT
3',5'-cyclic-AMP phosphodiesterase 4D, sequence (Q08499 whole entry): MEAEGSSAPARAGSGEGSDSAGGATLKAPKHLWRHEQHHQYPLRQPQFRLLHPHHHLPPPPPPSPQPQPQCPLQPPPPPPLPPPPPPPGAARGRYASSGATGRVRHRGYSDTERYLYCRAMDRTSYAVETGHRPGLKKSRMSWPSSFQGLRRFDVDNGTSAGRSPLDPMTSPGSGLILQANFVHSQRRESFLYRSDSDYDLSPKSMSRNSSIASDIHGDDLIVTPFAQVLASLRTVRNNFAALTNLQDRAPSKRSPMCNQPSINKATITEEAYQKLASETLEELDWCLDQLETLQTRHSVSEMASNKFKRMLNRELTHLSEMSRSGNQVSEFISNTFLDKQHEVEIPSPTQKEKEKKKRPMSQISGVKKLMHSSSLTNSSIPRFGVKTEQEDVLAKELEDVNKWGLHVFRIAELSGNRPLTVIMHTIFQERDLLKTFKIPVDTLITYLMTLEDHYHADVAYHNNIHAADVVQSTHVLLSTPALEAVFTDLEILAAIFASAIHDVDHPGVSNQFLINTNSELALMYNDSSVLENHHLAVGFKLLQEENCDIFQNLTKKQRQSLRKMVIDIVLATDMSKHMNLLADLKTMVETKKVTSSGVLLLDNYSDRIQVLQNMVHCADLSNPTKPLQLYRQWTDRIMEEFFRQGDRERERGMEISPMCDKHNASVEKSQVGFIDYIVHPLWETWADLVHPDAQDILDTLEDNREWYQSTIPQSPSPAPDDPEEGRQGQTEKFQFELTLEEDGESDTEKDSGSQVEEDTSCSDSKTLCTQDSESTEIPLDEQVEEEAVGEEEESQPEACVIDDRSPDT
3',5'-cyclic-AMP phosphodiesterase 4A, sequence (P27815 whole entry): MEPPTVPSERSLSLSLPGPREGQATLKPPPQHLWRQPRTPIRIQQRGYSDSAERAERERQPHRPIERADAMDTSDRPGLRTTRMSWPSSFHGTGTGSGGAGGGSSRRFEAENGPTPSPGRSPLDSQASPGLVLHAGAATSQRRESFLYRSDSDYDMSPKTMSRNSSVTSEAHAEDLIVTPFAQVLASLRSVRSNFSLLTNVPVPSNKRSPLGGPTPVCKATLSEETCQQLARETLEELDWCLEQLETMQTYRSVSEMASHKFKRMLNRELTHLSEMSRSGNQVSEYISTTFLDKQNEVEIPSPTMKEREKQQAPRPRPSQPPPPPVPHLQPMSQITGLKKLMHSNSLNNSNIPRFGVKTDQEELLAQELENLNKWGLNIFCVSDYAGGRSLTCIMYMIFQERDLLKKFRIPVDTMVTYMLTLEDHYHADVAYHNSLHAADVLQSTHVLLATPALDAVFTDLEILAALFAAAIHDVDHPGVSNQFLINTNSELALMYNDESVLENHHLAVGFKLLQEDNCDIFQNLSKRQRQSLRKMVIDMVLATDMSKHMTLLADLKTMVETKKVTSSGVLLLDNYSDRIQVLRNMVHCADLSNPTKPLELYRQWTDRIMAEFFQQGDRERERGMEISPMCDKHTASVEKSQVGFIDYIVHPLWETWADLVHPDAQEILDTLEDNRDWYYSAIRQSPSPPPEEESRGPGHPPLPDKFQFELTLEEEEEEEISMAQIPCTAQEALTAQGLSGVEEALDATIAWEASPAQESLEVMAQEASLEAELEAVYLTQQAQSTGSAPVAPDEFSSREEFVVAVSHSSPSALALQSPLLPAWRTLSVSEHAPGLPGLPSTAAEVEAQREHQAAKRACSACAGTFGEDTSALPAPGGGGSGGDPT

| Compound | solubility thermodynamic [10] [µg/mL] | IC50 (Phosphodiesterase 4) [nM] | IC50 [11] [nM] | IC50 [12] [nM] | IC50 [13] [nM] | Activity (Mustela putorius furo) | ED50 (Rattus norvegicus [1]) [mg/kg] | also measured |
| --- | --- | --- | --- | --- | --- | --- | --- | --- |
| O=C(Nc1c(Cl)cncc1Cl)c1ccc(OC(F)F)c(OCC2CC2)c1 [ROFLUMILAST] |  |  |  |  |  | Toxic | 0.74 | ED50 (Mus musculus): 12.4 mg/kg |
| N#Cc1cccc(-c2nc([C@H]3CC[C@H](C(=O)[O-])CC3)cc3cccnc23)c1.[K+] |  |  |  |  |  |  |  | half-life [15]: 193 h; AUC [16]: 1880 µM·h; Tmax [17]: 25 h; Cmax [18]: 8.3 µM; clearance [19]: 0.22 mL/min/kg; Vd [20]: 0.25 L/kg |
| O=C(O)[C@H]1CC[C@H](c2cc3cccnc3c(-c3cccc(F)c3)n2)CC1 [listing 2 of 2 here] |  |  |  |  |  |  |  | inhibition (Rattus norvegicus [1]): Dose-dependent effect |
| O=C(O)[C@H]1CC[C@H](c2cc3cccnc3c(-c3cccc(OC(F)(F)F)c3)n2)CC1 [listing 2 of 2 here] |  |  |  |  |  |  |  | inhibition (Rattus norvegicus [1]): Dose-dependent effect |
| O=C(O)C1CCN(c2cc3cccnc3c(-c3cccc(F)c3)n2)CC1 | > 4000 | 769 | 51 | 1330 | 587 |  |  |  |

Further lines, with some results ahead:

| solubility thermodynamic [10] [µg/mL] | IC50 (Phosphodiesterase 4) [nM] | IC50 [11] [nM] | IC50 [12] [nM] | IC50 [13] [nM] | Compound | Activity (Mustela putorius furo) | ED50 (Rattus norvegicus [1]) [mg/kg] | also measured |
| --- | --- | --- | --- | --- | --- | --- | --- | --- |
| 2 (≈ 5.43 µM) | 67.6 |  |  |  | O=C(O)c1ccc(-c2cc3cccnc3c(-c3ccc4nonc4c3)n2)cc1 |  |  | bioavailability [2]: 8%; AUC [3]: 8.72 µM·h; t1/2 (Rattus norvegicus [4]): 12 h; Tmax [5]: 3.5 h; Cmax [6]: 2.4 µM; clearance [7]: 2.34 mL/min/kg; Therm_solubility [8]: 0.04 µg/mL; Vd [9]: 0.37 L/kg |
| > 1000 | 1930 | 45 | 615 | 537 | COc1cccc(-c2nc(N3CCC(C(=O)O)CC3)cc3cccnc23)c1 |  |  |  |
|  | 53 | 41 | 93 | 160 | N#Cc1cccc(-c2nc([C@H]3CC[C@H](C(=O)O)CC3)cc3cccnc23)c1 |  |  | bioavailability [14]: 92%; Therm_solubility [10]: 430 µg/mL |
|  | 126 | 32 | 34 | 123 | O=C(O)[C@H]1CC[C@H](c2cc3cccnc3c(-c3cccc(F)c3)n2)CC1 [listing 1 of 2 here] | Non-toxic | 1.2 | half-life [21]: 3.2 h; AUC [22]: 59.3 µM·h; Tmax [23]: 1.5 h; Cmax [24]: 12.3 µM; ED50 (Mus musculus): 11.2 mg/kg; Therm_solubility [10]: 920 µg/mL |
| 6 (≈ 14.4 µM) | 52 | 24 | 43 | 107 | O=C(O)[C@H]1CC[C@H](c2cc3cccnc3c(-c3cccc(OC(F)(F)F)c3)n2)CC1 [listing 1 of 2 here] | Non-toxic | 2 | half-life [21]: 1.87 h; AUC [22]: 49.7 µM·h; Tmax [23]: 1.75 h; Cmax [24]: 10.5 µM |
